What all share (type): functional
For assay [1], the system named is Rattus norvegicus. The assay can be described thus: Antiinflammatory activity against D-adjuvant arthritis in injected rat paw at the dose of 50 mg/kg by oral administration.
Assay [2] concerns Rattus norvegicus. The assay can be described thus: Antiinflammatory activity against D-adjuvant arthritis in uninjected rat paw at the dose of 50 mg/kg by oral administration. Put shortly:
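Rat developing adjuvant arthritis screen with oral dosing on a prophylactic protocol. Percent change in body weight versus untreated animals was recorded as a preliminary toxicity sign. Significance was assessed against controls by two-tailed Student's t test, p < 0.05.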

For assay [3], the species on record is Rattus norvegicus. The assay can be described thus: Antiinflammatory activity in D-adjuvant induced arthritis in rat measured by the change in body weight. Details: concentration or dose not given beside the values.
The test system of assay [4] is Rattus norvegicus. The assay can be described thus: Antiinflammatory activity against carrageenan induced rat paw edema (CPE), dosed orally. Put shortly: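 Male Sprague–Dawley rats (150 ± 10 g), five per group. Compound or vehicle given orally in 0.5% methylcellulose 1 h before subplantar injection of 0.1 mL 1% carrageenan in saline into the right hind paw. Paw volume measured by mercury displacement before dosing and 3 h after carrageenan; the difference is the edema volume. ANOVA with Dunnett's t test.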
Background: The carrageenan paw model is a standard test of acute inflammation.

Turning to `O=C(CN1CCN(Cc2ccccc2)CC1)Nc1nc2cc3nc(NC(=O)CN4CCN(Cc5ccccc5)CC4)sc3cc2s1`, the inhibition in vivo (commonly the percentage by which the read-out fell short of the control) at 50 mg/kg in assay [1] came to 5%; in assay [2] it was 6%. For the same compound, the Activity in assay [3] is listed as -6%. Also, the Inhibition (as a rule, the share of the control response that was lost under treatment) in assay [4] is listed as 26%.

Consider `CCN(CC)C(=O)CNc1nc2cc3nc(NCC(=O)N(CC)CC)sc3cc2s1`, for which the inhibition in vivo at 50 mg/kg in assay [1] came to 58%; in assay [2], 55%. For the same compound, in assay [3], the Activity is -18%. Further, the Inhibition in assay [4] is 5%.

With `O=C(CNC1CC1)Nc1nc2cc3nc(NC(=O)CNC4CC4)sc3cc2s1`, the values for the inhibition in vivo at 50 mg/kg in assay [1] and in assay [2] were 0% and 16%, respectively. For the same compound, the Activity in assay [3] is 14%. The compound also showed an Inhibition in assay [4] of 18%.

For `CN(CC(=O)Nc1nc2cc3nc(NC(=O)CN(C)C4CCCC4)sc3cc2s1)C1CCCC1`, the inhibition in vivo at 50 mg/kg in assay [1] was 21%; in assay [2], 3%. Also, the Activity in assay [3] was -18%. In assay [4], this compound registered an Inhibition of 6%.

As for `O=C(CNC1CCCC1)Nc1nc2cc3nc(NC(=O)CNC4CCCC4)sc3cc2s1`, the inhibition in vivo at 50 mg/kg in assay [1] turned out to be 43%; in assay [2] it was 70%. In assay [3], the Activity is 10%. The Inhibition in assay [4] is 13%.

Regarding `O=C(CN1CCCC1)Nc1nc2cc3nc(NC(=O)CN4CCCC4)sc3cc2s1`, the inhibition in vivo at 50 mg/kg was 18% in assay [1] and 21% in assay [2]. Moreover, the Activity in assay [3] is on record as -21%. In assay [4], this compound yielded an Inhibition of 17%.

For the compound `O=C(CN1CCN(CCO)CC1)Nc1nc2cc3nc(NC(=O)CN4CCN(CCO)CC4)sc3cc2s1`, the inhibition in vivo at 50 mg/kg in assay [1] was 16%; in assay [2] it was 72%. The Activity in assay [3] is given as 0%. In assay [4], this compound gave an Inhibition of 24%.

Take `O=C(CN1CCSC1)Nc1nc2cc3nc(NC(=O)CN4CCSC4)sc3cc2s1`: the inhibition in vivo at 50 mg/kg was determined as 26% in assay [1] and 27% in assay [2]. Besides, in assay [3], the Activity is 11%. The compound further gave an Inhibition in assay [4] of 11%.

With `O=C(CN1CCCCC1CCO)Nc1nc2cc3nc(NC(=O)CN4CCCCC4CCO)sc3cc2s1` (configuration not stated), the inhibition in vivo at 50 mg/kg in assay [1] amounted to 4%; in assay [2], 5%. In assay [3], the Activity is on record as -9%. The compound further returned an Inhibition in assay [4] of 30%.

On to `CC(C)NCC(=O)Nc1nc2cc3nc(NC(=O)CNC(C)C)sc3cc2s1`, for which the inhibition in vivo at 50 mg/kg in assay [1] is 9%; in assay [2], 11%. For the same compound, in assay [3], the Activity was determined as 7%. In assay [4], the Inhibition was 28%.

For the compound `O=C(CN1CCN(c2ccccn2)CC1)Nc1nc2cc3nc(NC(=O)CN4CCN(c5ccccn5)CC4)sc3cc2s1`, the inhibition in vivo at 50 mg/kg amounted to 0% in assay [1] and 16% in assay [2]. Besides, in assay [3], the Activity is listed as -2%. Besides, the Inhibition in assay [4] is listed as 9%.

For the compound `CCN(CC)CC(=O)Nc1nc2cc3nc(N)sc3cc2s1`, the inhibition in vivo at 50 mg/kg in assay [1] was 34%; in assay [2], 61%. Moreover, the Activity in assay [3] is on record as -20%. This compound yielded an Inhibition in assay [4] of 13%.

As to `CCCN(CCC)CC(=O)Nc1nc2cc3nc(NC(=O)CN(CCC)CCC)sc3cc2s1.Cl.Cl`, the inhibition in vivo at 50 mg/kg in assay [1] stood at 29%; in assay [2], 47%. The Activity in assay [3] is -11%. Moreover, the Inhibition in assay [4] was found to be 46%.

Consider `CC1CCC(NCC(=O)Nc2nc3cc4nc(NC(=O)CNC5CCC(C)C5)sc4cc3s2)C1` (configuration not stated), for which the inhibition in vivo at 50 mg/kg came to 11% in assay [1] and 30% in assay [2]. Also, the Activity in assay [3] is reported as -7%. This compound returned an Inhibition in assay [4] of 11%.

With `O=C(CN1CCCC(CO)C1)Nc1nc2cc3nc(NC(=O)CN4CCCC(CO)C4)sc3cc2s1` (configuration not stated), the values for the inhibition in vivo at 50 mg/kg in assay [1] and in assay [2] were 25% and 47%, respectively. The Activity in assay [3] was -4%. The same compound returned an Inhibition in assay [4] of 16%.

With `CCOC(=O)c1c2nc(NC(=O)CN(CC)CC)sc2cc2sc(NC(=O)CN(CC)CC)nc12`, the inhibition in vivo at 50 mg/kg in assay [1] turned out to be 7%; in assay [2] it was 0%. For the same compound, the Activity in assay [3] is -9%. Moreover, in assay [4], the Inhibition is recorded as 32%.

On to `CCN(CC)CC(=O)N(CC)c1nc2cc3nc(N(CC)C(=O)CN(CC)CC)sc3cc2s1`, for which the inhibition in vivo at 50 mg/kg in assay [1] came to 14%; in assay [2] it was 0%. The Activity in assay [3] is on record as -4%. Moreover, in assay [4], the Inhibition is 18%.

Turning to `CC(C)N(CC(=O)Nc1nc2cc3nc(NC(=O)CN(C(C)C)C(C)C)sc3cc2s1)C(C)C`, the inhibition in vivo at 50 mg/kg in assay [1] and in assay [2] was 0% in each case. In assay [3], the Activity was -5%. Further, the Inhibition in assay [4] is on record as 0%.

In the case of `O=C(CN1CCC(Cc2ccccc2)CC1)Nc1nc2cc3nc(NC(=O)CN4CCC(Cc5ccccc5)CC4)sc3cc2s1`, the inhibition in vivo at 50 mg/kg in assay [1] turned out to be 15%; in assay [2], 13%. Moreover, the Activity in assay [3] was -16%. For the same compound, in assay [4], the Inhibition is 9%.

Turning to `CCN(CC)CC(=O)Nc1nc2cc3nc(NC(=O)CN(CC)CC)sc3c(N)c2s1`, the inhibition in vivo at 50 mg/kg in assay [1] was 26%; in assay [2], 38%. For the same compound, the Activity in assay [3] is recorded as -35%. Also, in assay [4], the Inhibition is 53%.

`CCN(CC)CC(=O)Nc1nc2c(s1)c(OC)cc1nc(NC(=O)CN(CC)CC)sc12`: the inhibition in vivo at 50 mg/kg amounted to 47% in assay [1] and 51% in assay [2]. Moreover, the Activity in assay [3] was 7%. In addition, in assay [4], the Inhibition is reported as 32%.

On to `CCOC(=O)c1c2sc(NC(=O)CN(CC)CC)nc2c(Cl)c2nc(NC(=O)CN(CC)CC)sc12`, for which the inhibition in vivo at 50 mg/kg in assay [1] and in assay [2] was 0% throughout. In assay [3], the Activity is -16%. Moreover, the Inhibition in assay [4] is on record as 5%.

`CCOC(=O)N1CCN(CC(=O)Nc2nc3cc4nc(NC(=O)CN5CCN(C(=O)OCC)CC5)sc4cc3s2)CC1.Cl.Cl`: the inhibition in vivo at 50 mg/kg in assay [1] was determined as 26%; in assay [2], 60%. The Activity in assay [3] was -17%. Further, the Inhibition in assay [4] was determined as 17%.

In the case of `O=C(CN1CCC(c2ccccc2)CC1)Nc1nc2cc3nc(NC(=O)CN4CCC(c5ccccc5)CC4)sc3cc2s1`, the results for the inhibition in vivo at 50 mg/kg in assay [1] and in assay [2] were 40% and 12%, respectively. Also, the Activity in assay [3] is recorded as -12%. Moreover, in assay [4], the Inhibition turned out to be 1%.

For `CCOC(=O)CN1CCN(CC(=O)Nc2nc3cc4nc(NC(=O)CN5CCN(CC(=O)OCC)CC5)sc4cc3s2)CC1`, the inhibition in vivo at 50 mg/kg in assay [1] and in assay [2] was 0% in each case. In addition, the Activity in assay [3] is listed as -11%. In addition, the Inhibition in assay [4] was 14%.

Take `CN1CCN(CC(=O)Nc2nc3cc4nc(NC(=O)CN5CCN(C)CC5)sc4cc3s2)CC1`: the inhibition in vivo at 50 mg/kg in assay [1] and in assay [2] was 0% throughout. In addition, the Activity in assay [3] is -25%. The compound also registered an Inhibition in assay [4] of 28%.

Take `CC1CCCCN1CC(=O)Nc1nc2cc3nc(NC(=O)CN4CCCCC4C)sc3cc2s1` (configuration not stated): the results for the inhibition in vivo at 50 mg/kg in assay [1] and in assay [2] were 41% and 82%, respectively. Moreover, in assay [3], the Activity is given as 6%. For the same compound, the Inhibition in assay [4] came to 0%.

As to `CCN(CC)CC(=O)Nc1nc2cc3nc(NC(=O)CN(CC)CC)sc3c([N+](=O)[O-])c2s1`, the inhibition in vivo at 50 mg/kg in assay [1] came to 11%; in assay [2], 12%. The Activity in assay [3] is -16%. The Inhibition in assay [4] was 23%.

Regarding `O=C(CN1CCN(CC(F)(F)F)CC1)Nc1nc2cc3nc(NC(=O)CN4CCN(CC(F)(F)F)CC4)sc3cc2s1`, the inhibition in vivo at 50 mg/kg is 0% in assay [1] and 10% in assay [2]. Moreover, in assay [3], the Activity was -13%. The compound further yielded an Inhibition in assay [4] of 25%.

Turning to `O=C(CN1CCC(N2CCCCC2)CC1)Nc1nc2cc3nc(NC(=O)CN4CCC(N5CCCCC5)CC4)sc3cc2s1`, the inhibition in vivo at 50 mg/kg in assay [1] was 46%; in assay [2], 38%. Besides, in assay [3], the Activity was -3%. This compound had an Inhibition in assay [4] of 0%.

Consider `CCN(CC)CC(=O)Nc1nc2cc3nc(NC(=O)CN(CC)CC)sc3c(Cl)c2s1`, for which the inhibition in vivo at 50 mg/kg in assay [1] is 94%; in assay [2], 100%. Further, the Activity in assay [3] was -46%. The compound also showed an Inhibition in assay [4] of 8%.

Take `CCN(CC)CC(=O)Nc1nc2cc3nc(NC(=O)CN(CC)CC)sc3c(C)c2s1.Cl.Cl`: the inhibition in vivo at 50 mg/kg was determined as 59% in assay [1] and 100% in assay [2]. For the same compound, the Activity in assay [3] was -37%. In assay [4], this compound had an Inhibition of 8%.

As for `CCN(CC)CC(=O)Nc1nc2c(Cl)c3nc(NC(=O)CN(CC)CC)sc3c(C#N)c2s1.Cl.Cl`, the inhibition in vivo at 50 mg/kg was found to be 80% in assay [1] and 100% in assay [2]. In addition, the Activity in assay [3] is -35%. In assay [4], this compound registered an Inhibition of 19%.

As to `O=C(CN1CCN(c2cccc(C(F)(F)F)c2)CC1)Nc1nc2cc3nc(NC(=O)CN4CCN(c5cccc(C(F)(F)F)c5)CC4)sc3cc2s1`, the inhibition in vivo at 50 mg/kg in assay [1] amounted to 39%; in assay [2], 73%. Moreover, in assay [3], the Activity is given as 4%. In assay [4], this compound had an Inhibition of 0%.

For `O=C(CN1CCCCCC1)Nc1nc2cc3nc(NC(=O)CN4CCCCCC4)sc3cc2s1`, the inhibition in vivo at 50 mg/kg in assay [1] amounted to 26%; in assay [2], 27%. The Inhibition in assay [4] worked out at 0%.

Regarding `O=C(CN1CCN(c2ccc(Cl)cc2)CC1)Nc1nc2cc3nc(NC(=O)CN4CCN(c5ccc(Cl)cc5)CC4)sc3cc2s1`, the inhibition in vivo at 50 mg/kg in assay [1] is 21%; in assay [2], 41%. In assay [4], this compound yielded an Inhibition of 12%.

The values above are taken from ChEMBL document CHEMBL1125290, “Bis basic substituted diaminobenzobisthiazoles as potential antiarthritic agents” (1992).
